We go through 21 compounds from ChEMBL document CHEMBL1148327, “Arylcyanoguanidines as activators of Kir6.2/SUR1K ATP channels and inhibitors of insulin release” (J Med Chem, 2004).

Usually IC50 stands for the point on the concentration scale where inhibition reaches its midpoint. A lower IC50 goes with greater potency. A word on the Emax: it is the size of the effect at its maximum, as opposed to the concentration needed.

Experiment [1] has as its system Beta-TC3. The experiment in a line: Ability to repolarize beta-TC3 cell membrane potential. The experiment is classed as functional, cell-based, Rattus norvegicus. The conditions noted are these: Mus musculus.
Experiment [2] relates to Beta-TC6. The experiment in a line: In vitro ability to inhibit glucose stimulated insulin release in beta-TC6 cells […]. The format is functional, cell-based. The conditions noted are these: Mus musculus.
For experiment [3], the system named is Beta-TC6. The experiment in a line: In vitro efficacy to inhibit glucose stimulated insulin release in beta-TC6 cells […]. The format is functional.
The species named for experiment [4] is Rattus norvegicus. The experiment in a line: Relaxation of phenylephrine precontracted rat isolated aorta rings. The format is functional, organism-based.
The subject of experiment [5] is Beta-TC6. The experiment in a line: In vitro ability to inhibit glucose stimulated insulin release in beta-TC6 cells […]; Not active. The experiment is classed as functional, cell-based.
In experiment [6] the test system is Beta-TC3. The experiment in a line: Ability to repolarize beta-TC3 cell membrane potential; Not significant. The format is functional, cell-based, Rattus norvegicus.
The species named for experiment [7] is Rattus norvegicus. The experiment in a line: Efficacy to inhibit insulin release from rat islets. The experiment is classed as functional, organism-based.
In experiment [8] the test system is HepG2. The experiment in a line: (§1) Effective concentration required for stimulation of glucose utilization in Hepatocytes (HEP-G2 cells). The experiment is classed as functional, cell-based. The conditions noted are these: Homo sapiens. In a few lines: (§2)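 HEP-G2 glucose oxidation: 2×10^4 cells/well incubated overnight at 37 °C, 5% CO2. Compounds diluted from 100× DMSO stocks into medium with 10 μCi/mL D-(5-3H)-glucose, in duplicate, 3 h at 37 °C. Lysed with 10% TCA; 3H-water separated by evaporation and counted. Mean ± SEM of three experiments.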

The subject of experiment [9] is A10. The experiment in a line: Effect on membrane potential of mitochondria in A10 smooth muscle cells from rats. The experiment is classed as functional. The conditions noted are these: Rattus norvegicus, read-out: ED50 (the source's name).
Experiment [10] relates to HepG2. The experiment in a line: (§3) Maximum effect on glucose utilization in HepG2 cells expressed as % of full stimulation. The experiment is classed as functional. The conditions noted are these: Homo sapiens. The method, boiled down:
as §2

The species entered for experiment [11] is Rattus norvegicus. The experiment in a line: Inhibitory effect on insulin release from rat islets. The experiment is classed as functional, organism-based.
Experiment [12] has as its system Beta-TC3. The experiment in a line: Effect on membrane potential of mitochondria in beta-TC3 cells […]. The experiment is classed as functional. The conditions noted are these: Mus musculus, read-out: ED50 (the source's name).
Experiment [13] has as its system HepG2. Described as §3. The format is functional, Rattus norvegicus. The conditions noted are these: Homo sapiens. The method, boiled down:
as §2

For experiment [14], the species on record is Rattus norvegicus. The experiment in a line: Efficacy on insulin release from rat islets. The format is functional, organism-based.
The subject of experiment [15] is Beta-TC3. The experiment in a line: Effect on membrane potential of mitochondria of beta-TC3 cells in rats. The format is functional, Rattus norvegicus. The conditions noted are these: Mus musculus, read-out: ED50 (the source's name).
Experiment [16] is filed under the species Rattus norvegicus. The experiment in a line: Effect on insulin release from rat islets. The format is functional, organism-based.
Experiment [17] concerns A10. The experiment in a line: Effect on membrane potential of mitochondria of A10 smooth muscle cells in rats. The format is functional. The conditions noted are these: Rattus norvegicus, read-out: ED50 (the source's name).
Experiment [18] concerns HepG2. Described as §1. The format is functional, cell-based, Rattus norvegicus. The conditions noted are these: Homo sapiens. In a few lines: as §2
The species named for experiment [19] is Rattus norvegicus. The experiment in a line: Effective concentration required relaxation of precontracted rat aorta ring. The format is functional, organism-based.

In the case of `N#CN/C(=N\C1(c2cccc(Cl)c2)CCC1)Nc1cc(C(F)(F)F)cc(C(F)(F)F)c1`, the figures for the IC50 in experiment [1] and in experiment [2] were 20 µM and 2.8 µM, respectively. In experiment [3], this compound registered an Efficacy of 66%.
For the compound `CCC/N=C(\NC#N)Nc1cc(C(F)(F)F)cc(C(F)(F)F)c1`, the IC50 in experiment [1] stood at 19 µM. Moreover, the Efficacy in experiment [3] was determined as 53%.
As to `CC(C)C(C)/N=C(\NC#N)Nc1cc(C(F)(F)F)cc(C(F)(F)F)c1` (stereo unspecified), the IC50 in [1] amounted to 5.5 µM; in [2], 5.2 µM; in experiment [4] it was 17.6 µM. Also, the Efficacy in experiment [3] turned out to be 69%.
In the case of `CCC(C)(C)/N=C(\NC#N)Nc1cc(C(F)(F)F)cc(C(F)(F)F)c1`, the IC50 result in [5] and in [6] was “Not Active” throughout.
`CC(C)/N=C(\NC#N)Nc1cc(Cl)cc(Cl)c1`: the IC50 was 52 µM in experiment [4], “Not Active” in [5] and “Not Active” in experiment [6].
For the compound `CC1=Nc2ccc(Cl)cc2S(=O)(=O)N1` [DIAZOXIDE], the results for the IC50 in experiment [1] and in experiment [4] were 13.7 µM and 12.8 µM, respectively. The same compound had an Efficacy in experiment [3] of 23%.
Turning to `C[C@H](/N=C(\NC#N)Nc1cc(C(F)(F)F)cc(C(F)(F)F)c1)C(C)(C)C`, the IC50 in [1] came to 12 µM; in experiment [2] it was 13.7 µM; in experiment [4], 11.9 µM. This compound registered an Efficacy in [3] of 67%.
Take `C[C@@H](/N=C(\NC#N)Nc1cc(Cl)cc(Cl)c1)c1ccccc1`: the figures for the IC50 in experiment [2], in experiment [4] and in experiment [6] were 16.1 µM, 43.8 µM and “Not Active”, respectively. In [3], this compound came in with an Efficacy of 22%.
For the compound `N#CN/C(=N\C1CCCC1)Nc1cc(C(F)(F)F)cc(C(F)(F)F)c1`, the IC50 in experiment [1] is 4.7 µM; in experiment [2], 5.45 µM; in experiment [11], 1.24 µM; in experiment [4], more than 300 µM. The Efficacy in experiment [7] and in [3] was 65% in each case. Also, the figures for the EC50 in experiment [8], in [9] and in experiment [12] were 10.4 µM, 1 µM and more than 30 µM, respectively. This compound also returned an Emax in experiment [10] of 95%.
Consider `CC(N/C(=N\C#N)Nc1ccncc1)C(C)(C)C` (stereo unspecified) [PINACIDIL ANHYDROUS], for which the results for the IC50 in [2], in [4] and in experiment [6] were more than 100 µM, 0.8 µM and “Not Active”, respectively.
`CC(C)/N=C(\NC#N)Nc1cc(C(F)(F)F)cc(C(F)(F)F)c1`: the 50% inhibitory concentration (IC50) in [2] is 41.4 µM; in experiment [6] it was “Not Active”. For the same compound, the Efficacy in experiment [3] came to 20%.
For `COc1cc(N/C(=N/C2CCCC2)NC#N)cc(C(F)(F)F)c1`, the IC50 is 75 µM in [4], “Not Active” in experiment [5] and “Not Active” in experiment [6].
For `CC(C)CC/N=C(\NC#N)Nc1cc(Cl)cc(Cl)c1`, the figures for the IC50 in [1], in experiment [2] and in experiment [16] were 0.8 µM, 4.2 µM and 3.8 µM, respectively. The Emax in experiment [13] came to 98%. In addition, the values for the Efficacy in experiment [14] and in experiment [3] were 72% and 60%, respectively. Further, the figures for the EC50 in [15], in experiment [17] and in [18] were more than 30 µM, 2 µM and 22 µM, respectively.
In the case of `N#CN/C(=N\C1CCCC1)Nc1cc(Cl)cc(Cl)c1`, the IC50 in experiment [1] was 12 µM; in experiment [2] it was 28.7 µM; in [4], 75 µM. Further, in experiment [3], the Efficacy stood at 18%.
`CC(C)CC/N=C(\NC#N)Nc1cc(F)cc(F)c1`: the IC50 in experiment [4] was 85 µM; in experiment [5], “Not Active”; in experiment [6] it was “Not Active”.
In the case of `C[C@H](/N=C(\NC#N)Nc1cc(Cl)cc(Cl)c1)c1ccccc1`, the IC50 in experiment [1] stood at 25 µM; in [2] it was 39.8 µM. For the same compound, in experiment [3], the Efficacy is reported as 27%.
In experiment [19], `N#C/N=C(\Nc1cccnc1)NC1(c2cccc(Cl)c2)CCC1` yielded an EC50 of 113 µM.
For `C[C@@H](/N=C(\NC#N)Nc1cc(C(F)(F)F)cc(C(F)(F)F)c1)C(C)(C)C`, the IC50 in experiment [1] is 18 µM; in [2] it was 4.4 µM; in [4], 20.3 µM. The Efficacy in experiment [3] came to 68%.
On to `CCC(C)(C)/N=C(\NC#N)Nc1cc(Cl)cc(Cl)c1`, for which the IC50 in experiment [1] was 24 µM; in experiment [2] it was 48.5 µM. The Efficacy in experiment [3] is 32%.
Turning to `CC(C)CC/N=C(\NC#N)Nc1cccnc1`, the values for the IC50 in [2] and in experiment [6] were 1.2 µM and “Not Active”, respectively. In [3], this compound registered an Efficacy of 23%.
In turn, `CC(C)CC/N=C(\NC#N)Nc1cc(C(F)(F)F)cc(C(F)(F)F)c1` yielded an IC50 in [1] of 4.7 µM. In experiment [3], the Efficacy was 77%.
